Measured values taken from article PMC6542364 (Journal of the American Chemical Society, 2019).

Test system: HS-5 cells
Test: 3D cell spheroid formation from a 2D cell sheet
Type: cell-based
Conditions: co-incubation with pD1-B 200 μM, biotin e.g. 500 μM, 24 h
In short: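 HS-5 fibroblast monolayers were kept in culture medium with the test compound at 200 μM for 24 h, with medium alone as control. In the competition arm, free biotin at 500 μM was co-incubated with the test compound. Cell clustering and spheroid formation were recorded by optical imaging.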

O=C(O)CCCC[C@@H]1SC[C@@H]2NC(=O)N[C@@H]21 [biotin]
effect of competing biotin on pD1-B-induced cell spheroid formation: blocks the formation of cell spheroids in a concentration dependent manner
